Bioassay records from PubChem.
Shown are actives, neighbours in structure and some others; about 2.6% of the full set was active somewhere.
VIM-2 inh – blocks Pseudomonas aeruginosa VIM-2 metallo-beta-lactamase; purified VIM-2, nitrocefin hydrolysis, epi-absorbance fluorescence; inhibition, % at 5.6 µM; 290,000 compounds, 0.89% hits;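 active means inhibition above the mean of all tested compounds plus 3 SD, cutoff set per screening run, cut at about 7.5% in these data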;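 further: red hydrolysis product quenches plate fluorescence so inhibitors raise well fluorescence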
PHOSPHO1 inh – blocks human PHOSPHO1 phosphatase activity; recombinant PHOSPHO1, absorbance phosphatase assay; inhibition, % at 13.3 µM; Q8TCT1; AID 1565; 290,000 compounds, 1.1% hits; in the data active means inhibition above about 60%
ASAP1 inh – ASAP1 ArfGAP inhibition. Q9ULH1. ASAP1-stimulated ARF1 GTP hydrolysis, GDP FP detection. inhibition, % at 16.5 µM. 360,000 compounds, 0.19% hits. AID 624377; in the data active means inhibition above about 25%
Target sequence (Q9ULH1 325-724 limits assumed): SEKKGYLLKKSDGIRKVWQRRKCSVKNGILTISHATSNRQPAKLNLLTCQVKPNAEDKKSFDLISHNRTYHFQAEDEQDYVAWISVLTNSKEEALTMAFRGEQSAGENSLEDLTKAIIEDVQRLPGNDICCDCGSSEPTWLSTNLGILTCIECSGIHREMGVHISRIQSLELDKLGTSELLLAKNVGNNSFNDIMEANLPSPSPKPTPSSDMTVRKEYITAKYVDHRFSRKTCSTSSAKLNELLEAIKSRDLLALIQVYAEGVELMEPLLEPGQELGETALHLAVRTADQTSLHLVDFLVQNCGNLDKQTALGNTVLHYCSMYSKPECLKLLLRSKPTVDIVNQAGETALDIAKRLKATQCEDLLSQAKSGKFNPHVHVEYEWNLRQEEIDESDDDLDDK
ARFGAP1 inhibitor – rat ARFGAP1 inhibition. Q62848. 360,000 compounds, 0.26% hits. Arfgap1-stimulated ARF1 GTP hydrolysis, GDP FP detection. inhibition, % at 16.5 µM;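 active means inhibition above a per-plate limit, mean inhibition of low control wells plus 3 SD, cut at about 25% in these data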
Target sequence (Q62848 1-136 limits assumed): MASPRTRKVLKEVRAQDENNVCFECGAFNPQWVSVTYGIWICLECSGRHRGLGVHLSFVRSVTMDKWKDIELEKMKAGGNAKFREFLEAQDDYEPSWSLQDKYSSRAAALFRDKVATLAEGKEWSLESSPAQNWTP
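Material: rat Arfgap1 GAP domain (His6, aa 1-136), purified enzyme. Also added: human ARF1(Δ1-17)-GTP substrate. Compound dosing: 16.5 µM single point, 1.26% DMSO. Timing: enzyme reaction 120 min at 25 °C after 20 min preincubation. Signal: GDP detection by fluorescence polarization. Read-out basis: percent inhibition of GAP-stimulated GDP formation, scaled between DMSO and no-Arfgap1 medians.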
IMP-1 inh – inhibitors of Pseudomonas aeruginosa IMP-1 metallo-beta-lactamase. purified IMP-1, nitrocefin hydrolysis, epi-absorbance fluorescence. inhibition, % at 5.6 µM. 290,000 compounds, 0.45% hits;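 active means inhibition above the mean plus 3 SD of all compounds in the same screening run, cut at about 4.5% in these data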
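system = purified recombinant IMP-1 beta-lactamase | amount = 0.2 nM IMP-1, as dispensed | medium = HEPES buffer pH 7.1 with ZnSO4 and Brij 35 | times = 25 °C, 15 min preincubation, 25 min reaction | detection = plate fluorescence quenching by hydrolysis product, ex 480/em 530 nm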
Calb FLC – C. albicans growth modulation with fluconazole | growth inhibition, % (no concentration beside the values) | C. albicans CaCi-2 + fluconazole, Alamar Blue growth, 48 h | 300,000 compounds, 0.57% hits | AID 1979;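 active means growth inhibition above about 58% in most replicates, limit read from the data, passing the limit was not always enough; inconclusive means exactly half the replicates above a set limit; inactive means most replicates below a set limit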;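 further: all wells also contain fluconazole at 8 µg/ml as a sub-toxic cotreatment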
VIM-2 inh confirm – VIM-2 inhibition, confirmation assay; 200 compounds, 73% hits; purified VIM-2 enzyme, nitrocefin absorbance; shares compounds with IMP-1 inh; inhibition, % at 5.6 µM; in the data active means inhibition above about 8%
TEM-1 counter – blocks E. coli TEM-1 beta-lactamase, VIM-2 IMP-1 counter-screen; inhibition, % at 5.6 µM; 200 compounds, 50% hits; AID 2184; nitrocefin absorbance inhibition; shares compounds with IMP-1 inh; in the data active means inhibition above about 0.66%
IMP-1 confirm – confirmation of P. aeruginosa IMP-1 metallo-beta-lactamase inhibitors; shares compounds with IMP-1 inh; purified IMP-1 enzyme, absorbance substrate hydrolysis; inhibition, % at 5.6 µM; 200 compounds, 60% hits; AID 2189; in the data active means inhibition above about 4.9%
ASAP1 GAP conf – ASAP1 inhibition confirmed; shares compounds with ASAP1 inh; ASAP1-stimulated Arf1 GTPase, GDP fluorescence polarization; inhibition, % at 16.5 µM; 620 compounds, 37% hits; AID 624431;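 active means mean inhibition over triplicates exceeds the hit threshold derived for the earlier primary screening run, cut at about 25% in these data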
Numbers stand for hits; - = inactive; ? = inconclusive; . = no result shown.

SMILES	VIM-2 inh	PHOSPHO1 inh	ASAP1 inh	ARFGAP1 inhibitor	IMP-1 inh	Calb FLC	ASAP1 GAP conf	others
Cn1c(C(=O)Nc2ccccc2)cc2sccc21	-	-	30.6	-	-	-	-
O=C(NCc1ccccc1)[C@@H]1CCCN1C(=O)[C@H]1CCCN1C(=O)c1cccc(F)c1	.	.	-	-	.	.	.
CC(=O)c1ccc(CCCCc2ccc(C(C)=O)cc2)cc1	.	.	24.7	-	.	.	-
C[C@@H]1CC2=C(C(=O)OC(C)(C)O2)[C@H](c2ccc(Cl)cc2)O1	.	.	26.0	-	.	.	-
Cc1c(C(=O)NCc2ccc3c(c2)OCCO3)sc(=O)n1Cc1cccc(C(F)(F)F)c1	.	.	-	-	.	.	.
Cc1ccc(CCNC(=O)CCCn2nc(C)c3c(C)n(-c4ccc(C)cc4)nc3c2=O)cc1	-	-	-	-	-	-	.
Cc1noc(C)c1S(=O)(=O)N(C)C[C@@H]1OCc2cn(nn2)CCCC(=O)N([C@H](C)CO)C[C@H]1C	.	.	-	-	.	.	.
Cc1ccccc1C(=O)N1CCC[C@H]1C(=O)N1CCC[C@H]1C(=O)NCc1ccccn1	.	.	-	-	.	.	.
COc1ccc(NC(=S)Nc2ccc3nsnc3c2)cc1	-	-	32.7	-	-	-	-
CC1CCN(C(=O)COC(=O)c2cc3ccccc3cc2O)CC1	-	-	25.6	-	-	?	-
CC(=O)C1C(c2ccc(C)cc2)c2c(n[nH]c2C)CC1(C)O (configuration not stated)	-	-	43.4	-	-	-	-
COc1cc(/C=C/c2nc(-c3ccccc3O)n[nH]2)cc(OC)c1OC	-	-	25.4	-	-	-	31.0
Cc1ccc(-c2nnc(N(C)C(=O)c3cccnc3)s2)cn1	-	-	25.6	-	-	-	-
O=C(O)CSc1nc2sc3c(c2c(=O)n1-c1ccccc1)CCC3	-	-	-	-	-	-	.
Cc1ccc(-c2csc(NC(=O)COc3ccc(N(C)S(=O)(=O)c4ccc(C)cc4)cc3)n2)cc1	-	-	25.3	-	-	-	-
N#Cc1cn(CC(=O)NCCc2c[nH]c3ccccc23)c2ccccc12	-	-	26.6	-	-	-	-
CC(=O)N(C)c1ccc(NC(=O)Nc2ccc(C)c(C)c2)cc1	-	-	26.6	-	-	-	-
CCCCOCCCNC(=O)C[C@H]1C[C@@]2(C(=O)OC)C(=C[C@H](C(C)(C)C)O[C@@H]2C)N(Cc2ccc3c(c2)OCO3)C1=O	.	.	-	-	.	.	.
CCOC(=O)C1=C(C)OC2(O)c3ccccc3C(=O)C12O (configuration not stated)	-	-	47.2	-	-	-	-
O=C(Cn1nc(-c2ccc3c(c2)OCCO3)ccc1=O)Nc1ccc(-n2cnnn2)cc1	-	-	35.7	-	-	-	36.4
CCCCn1nnnc1C1(C)CCC(=O)N1Cc1cccc(F)c1 (configuration not stated)	.	.	-	-	.	.	.
CC(=O)C1=C(C)OC2(O)c3ccccc3C(=O)C12O (configuration not stated)	-	-	43.3	-	-	-	-
CCC(CC)C(=O)NCCc1ccc(OC)cc1	-	-	-	-	-	-	.
O=C(COc1cccc(F)c1)Nc1nc(-c2ccccn2)cs1	.	.	-	-	.	.	.
COc1ccccc1-c1cccc(-c2nc(C(=O)Nc3nccs3)cc3c2[C@H](CCO)N(C(C)=O)C3)c1	.	.	-	-	.	.	.
SMILES	VIM-2 inh	PHOSPHO1 inh	ASAP1 inh	ARFGAP1 inhibitor	IMP-1 inh	Calb FLC	ASAP1 GAP conf	others
CC(=O)c1cccc(N(C(=O)Cn2nnc3ccccc32)C(C(=O)NC2CCCCC2)c2cn(C)nc2C)c1 (configuration not stated)	-	-	-	-	-	?	.
C=CCN1C[C@H](COC(=O)c2ccc(C)c(C)c2)Oc2cccc(F)c2S1(=O)=O	.	.	-	-	.	.	.
CCN1CCN(c2cc(C)c3cc(NC(=O)c4ccc(OC)c(OC)c4)ccc3n2)CC1	-	-	37.2	-	-	-	49.9
NC(=O)N/N=C\c1cc(Br)ccc1O	-	-	-	-	-	-	.
O=[N+]([O-])c1cc(S(=O)(=O)NCc2ccco2)ccc1NN=Cc1ccccn1	.	.	-	-	.	.	.
Cc1cc(C(=O)CSc2nnc(N)s2)c(C)n1Cc1ccco1	-	-	-	-	-	-	.
CCN(C(=S)NCc1ccccc1)c1cccc2ccccc12	-	-	24.8	-	-	-	-
N#C/C(=C\c1ccc(N2CCOCC2)o1)C(=O)Nc1ccc(O)cc1	-	-	-	-	-	-	.
O=C1NC(Cc2c[nH]c3ccccc23)C(=O)N1Cc1ccc(CN2C(=O)NC(Cc3c[nH]c4ccccc34)C2=O)cc1 (configuration not stated)	-	-	29.4	-	-	-	-
CC(C)N(C(=O)Nc1ccc2nsnc2c1)C(C)C	-	-	41.3	-	-	-	-
COc1ccc(S(=O)(=O)N2CCCc3nc(C)c(C)cc32)cc1	.	.	-	-	.	.	.
CN1C(=O)N(C)c2ccc(C=O)c3cccc1c23	-	-	-	-	-	-	.
CC(=O)Oc1ccc2c(c1)Oc1cc(OC(C)=O)ccc1C21OC(=O)c2ccccc21	142.8	-	.	.	140.4	.	.	VIM-2 inh confirm=13.8;TEM-1 counter=3.3;IMP-1 confirm=4.7
O=S(=O)(c1ccccc1F)N1CCN(CC(O)c2ccccc2)CC1 (configuration not stated)	-	-	-	-	-	-	.
